Results: ChEMBL document CHEMBL1129735, “High-affinity alpha-aminobutyric acid A/benzodiazepine ligands: synthesis and structure-activity relationship studies of a new series of tetracyclic imidazoquinoxalines” (J Med Chem, 1996)

Columns and labels:
[1] = target: GABA-A receptor; anion channel; assay: Displacement of [3H]flunitrazepam from GABA-A benzodiazepine receptor of rat cortical membranes; format: cell membranes, Membrane
[2] = target: GABA A receptor alpha-6/beta-2/gamma-2 (Rattus norvegicus, UniProt P18508+P30191+P63138); assay: Displacement of [3H]-Ro- 15-4513 from alpha-6 beta2 gamma2 subunits of Rat GABA-A receptor expressed in Sf-9 insect cell membranes
[3] = target: GABA A receptor alpha-6/beta-2/gamma-2 (Rattus norvegicus) (UniProt P18508+P30191+P63138); assay: Displacement of [3H]-Ro- 15-4513 from alpha-6 beta2 gamma2 subunits of Rat GABA-A receptor expressed in Sf-9 insect cell membrane
Procedure, shortened: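 Sf-9 cells co-infected with baculoviruses for α6, β2 and γ2 subunits at an MOI of 3 pfu and harvested at 60 h. Membranes were made by homogenising in normal saline, then spun at 1000g and 40000g. Binding used 6 nM [3H]Ro 15-4513 with varying test ligand concentrations in normal saline, 60 min at 4 °C. Bound label was separated on glass-fibre filters and counted by scintillation.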

[4] = target: GABA-A receptor; alpha-1/beta-2/gamma-2 (Homo sapiens) (UniProt P14867+P47870+P18507); assay: In vitro efficacy for GABA-A alpha-1-beta-2-gamma-2 subtype expressed in A293 cells in Cl- current assay; format: functional, cell-based; details: Rattus norvegicus; HEK293
Procedure, shortened: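 Stable A293 (human kidney) cells were transfected with α1, β2 and γ2 cDNAs and selected 2 weeks in 1 mg/mL G418; Northern-positive cells were used. Whole-cell patch clamp used a pipette solution of CsCl/EGTA/MgCl2/ATP/Hepes at pH 7.3 and an external normal saline at pH 7.2. GABA with or without drug was applied by U-tube for 10 s. Holding potential was -60 mV, room temperature.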

[5] = target: GABA-A receptor; anion channel (Rattus norvegicus) (UniProt O09028+P15431+P18506+P18508+P19969+P20236+P23574+P23576+P28471+P28473+P30191+P62813+P63079+P63138+Q91ZM7+Q9ES14); assay: Binding to GABA-A receptor complex relative to TBPS binding to picrotoxin convulsant site; format: functional
Procedure, shortened: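 Rat brain membranes ([…]) with 2 nM [35S]TBPS in 1 M NaCl, 10 mM Tris/HCl pH 7.4, 120 min at 24 °C; drugs added from methanol (≤0.2%, constant). Filtration read-out, nonspecific binding with 2 mM unlabeled TBPS.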

Sequence of GABA A receptor alpha-6/beta-2/gamma-2 (P18508 whole entry): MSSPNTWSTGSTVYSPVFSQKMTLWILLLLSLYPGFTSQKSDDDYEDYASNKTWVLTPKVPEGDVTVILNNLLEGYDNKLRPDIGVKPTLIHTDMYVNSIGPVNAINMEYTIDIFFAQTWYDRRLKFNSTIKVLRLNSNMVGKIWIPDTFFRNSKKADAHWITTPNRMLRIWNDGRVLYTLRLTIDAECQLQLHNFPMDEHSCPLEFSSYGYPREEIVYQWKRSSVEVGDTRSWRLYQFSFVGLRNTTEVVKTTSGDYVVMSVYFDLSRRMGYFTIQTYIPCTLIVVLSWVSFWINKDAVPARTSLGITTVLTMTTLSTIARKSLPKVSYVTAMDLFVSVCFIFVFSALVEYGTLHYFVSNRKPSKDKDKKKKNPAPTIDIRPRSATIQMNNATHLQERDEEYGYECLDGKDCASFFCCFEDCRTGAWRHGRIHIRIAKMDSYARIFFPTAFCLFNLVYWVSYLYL
Sequence of GABA A receptor alpha-6/beta-2/gamma-2 (P30191 whole entry): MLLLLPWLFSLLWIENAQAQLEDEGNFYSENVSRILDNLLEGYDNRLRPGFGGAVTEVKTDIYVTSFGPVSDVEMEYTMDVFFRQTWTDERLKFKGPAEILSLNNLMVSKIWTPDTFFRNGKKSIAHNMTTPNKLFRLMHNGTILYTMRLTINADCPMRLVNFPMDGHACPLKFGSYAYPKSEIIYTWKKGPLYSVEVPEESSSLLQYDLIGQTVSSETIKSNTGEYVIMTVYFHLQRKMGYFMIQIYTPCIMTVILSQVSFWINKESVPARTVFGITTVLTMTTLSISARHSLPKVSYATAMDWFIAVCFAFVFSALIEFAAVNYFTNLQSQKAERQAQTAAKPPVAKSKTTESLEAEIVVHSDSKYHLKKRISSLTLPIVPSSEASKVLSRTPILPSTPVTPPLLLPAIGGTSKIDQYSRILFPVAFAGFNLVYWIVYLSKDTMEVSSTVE
Sequence of GABA A receptor alpha-6/beta-2/gamma-2 (P63138 whole entry): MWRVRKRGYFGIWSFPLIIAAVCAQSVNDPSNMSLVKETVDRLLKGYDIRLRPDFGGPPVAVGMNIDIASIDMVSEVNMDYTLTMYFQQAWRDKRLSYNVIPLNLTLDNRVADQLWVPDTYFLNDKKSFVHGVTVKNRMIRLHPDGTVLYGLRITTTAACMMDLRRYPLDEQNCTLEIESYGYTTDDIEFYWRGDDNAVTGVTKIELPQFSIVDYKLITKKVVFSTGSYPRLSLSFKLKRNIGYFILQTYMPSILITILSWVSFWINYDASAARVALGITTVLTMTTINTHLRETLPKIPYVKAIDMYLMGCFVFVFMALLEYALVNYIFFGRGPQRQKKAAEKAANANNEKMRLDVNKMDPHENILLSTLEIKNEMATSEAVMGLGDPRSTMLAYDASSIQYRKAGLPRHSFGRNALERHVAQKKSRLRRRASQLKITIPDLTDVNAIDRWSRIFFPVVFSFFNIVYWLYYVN

SMILES	Ki [1] [nM]	Ki [2] [nM]	inhibition [3] [%]	Activity [4]	Ratio [5]
COn1c(=O)n2c3c(cccc31)-n1cnc(-c3noc(C4CC4)n3)c1C2	7.3	> 589	36.4	0.73	0.68
CC(C)N1Cc2cccc3c2N(Cc2c(-c4noc(C5CC5)n4)ncn2-3)C1=O	1.2	> 589	20.9	0.65	0.41
O=C1CCC2c3c(-c4noc(C5CC5)n4)ncn3-c3ccccc3N12 (stereo unspecified)	–	13.2	–	0.29	1.15
CC(C)(C)OC(=O)N1CC(=O)N2Cc3c(-c4noc(C5CC5)n4)ncn3-c3cccc1c32	579	> 589	13.5	0.6	0.63
O=C1CCc2cccc3c2N1Cc1c(-c2noc(C4CC4)n2)ncn1-3	2.6	> 589	0	0.07	0.09
O=C1CNc2cccc3c2N1Cc1c(-c2noc(C4CC4)n2)ncn1-3	19	> 589	14.7	0.39	0.58
CC1(C)CC(=O)N2Cc3c(-c4noc(C5CC5)n4)ncn3-c3cccc1c32	9.9	> 589	35	1.1	0.75
CN1Cc2cccc3c2N(Cc2c(-c4noc(C5CC5)n4)ncn2-3)C1=O	3.7	> 589	16.3	0.5	0.08
CN(C)C(=O)N1Cc2c(-c3noc(C4CC4)n3)ncn2-c2ccccc21 [PNU-91571]	–	13.2	–	0.68	0.69
O=C1COc2cccc3c2N1Cc1c(-c2noc(C4CC4)n2)ncn1-3	2	–	–	–	0.35
CN1C(=O)CN=C(c2ccccc2)c2cc(Cl)ccc21 [DIAZEPAM]	–	–	–	1	–
O=C1CC(c2ccccc2)c2cccc3c2N1Cc1c(-c2noc(C4CC4)n2)ncn1-3 (stereo unspecified)	25	> 589	13.6	0.88	0.88
CC(C)n1c(=O)c2c(-c3noc(C4CC4)n3)ncn2c2ccccc21 [PANADIPLON]	–	603	–	0.04	–
O=C1OCc2cccc3c2N1Cc1c(-c2noc(C4CC4)n2)ncn1-3	21	> 589	14.3	0.35	0.52
